From ChEMBL document CHEMBL3232847, “Discovery of 6-phenylpyrimido[4,5-b][1,4]oxazines as potent and selective acyl CoA:diacylglycerol acyltransferase 1 (DGAT1) inhibitors with in vivo efficacy in rodents” (J Med Chem, 2014)
Activity calls are given as the source filed them. The calls are words filed in the database; no cut-off is given here.

Tests used:
[1] = Half life in cynomolgus monkey at 0.5 mg/kg, iv; type: ADME, organism-based, Macaca fascicularis; parameters: dose 0.5 mg/kg, route intravenous; conditions: in vivo
[2] = target: T1, Voltage-gated inwardly rectifying potassium channel KCNH2 (Homo sapiens, UniProt Q12809); assay: Inhibition of human ERG up to 5 uM by patch clamp assay
T1 sequence (Q12809 whole entry): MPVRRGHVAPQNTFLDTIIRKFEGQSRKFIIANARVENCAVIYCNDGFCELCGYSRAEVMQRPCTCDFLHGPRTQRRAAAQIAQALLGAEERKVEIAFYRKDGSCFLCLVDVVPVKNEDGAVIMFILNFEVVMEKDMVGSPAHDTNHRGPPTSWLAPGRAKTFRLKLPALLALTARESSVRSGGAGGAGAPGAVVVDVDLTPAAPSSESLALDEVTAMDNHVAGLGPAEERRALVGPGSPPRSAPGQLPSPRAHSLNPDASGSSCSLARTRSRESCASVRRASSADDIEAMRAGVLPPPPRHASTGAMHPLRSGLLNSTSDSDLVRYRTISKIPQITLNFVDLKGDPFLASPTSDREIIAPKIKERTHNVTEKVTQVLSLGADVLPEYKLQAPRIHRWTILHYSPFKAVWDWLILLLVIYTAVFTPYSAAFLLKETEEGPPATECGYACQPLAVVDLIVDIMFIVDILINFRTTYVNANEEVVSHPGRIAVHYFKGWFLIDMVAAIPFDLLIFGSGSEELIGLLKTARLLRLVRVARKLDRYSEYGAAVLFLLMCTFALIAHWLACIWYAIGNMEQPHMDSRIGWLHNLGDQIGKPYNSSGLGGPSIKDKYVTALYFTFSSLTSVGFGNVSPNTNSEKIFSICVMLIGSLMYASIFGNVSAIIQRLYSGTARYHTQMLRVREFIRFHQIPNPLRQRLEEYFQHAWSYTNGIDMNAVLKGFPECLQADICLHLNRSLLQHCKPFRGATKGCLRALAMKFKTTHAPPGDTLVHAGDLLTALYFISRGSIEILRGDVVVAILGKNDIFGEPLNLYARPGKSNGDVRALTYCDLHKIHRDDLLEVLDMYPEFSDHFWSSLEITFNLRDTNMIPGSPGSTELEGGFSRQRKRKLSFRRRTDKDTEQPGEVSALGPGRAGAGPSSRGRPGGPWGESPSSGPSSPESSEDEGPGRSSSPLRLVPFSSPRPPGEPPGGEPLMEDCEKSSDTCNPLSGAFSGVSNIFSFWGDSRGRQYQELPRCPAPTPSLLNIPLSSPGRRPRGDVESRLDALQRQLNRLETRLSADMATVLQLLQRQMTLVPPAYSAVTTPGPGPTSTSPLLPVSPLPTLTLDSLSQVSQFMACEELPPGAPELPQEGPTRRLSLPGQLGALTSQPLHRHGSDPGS

[3] = Half life in beagle dog at 0.2 mg/kg, iv; type: ADME, organism-based, Canis lupus familiaris; parameters: dose 0.2 mg/kg, route intravenous; conditions: in vivo
[4] = target: T2, Sterol O-acyltransferase 1 (Homo sapiens, UniProt P35610); assay: Inhibition of human full-length flag-tagged ACAT1 expressed in baculovirus infected insect cells using [14C]palmitoyl CoA as substrate after 10 mins by scintillation counting
T2 sequence (P35610 whole entry): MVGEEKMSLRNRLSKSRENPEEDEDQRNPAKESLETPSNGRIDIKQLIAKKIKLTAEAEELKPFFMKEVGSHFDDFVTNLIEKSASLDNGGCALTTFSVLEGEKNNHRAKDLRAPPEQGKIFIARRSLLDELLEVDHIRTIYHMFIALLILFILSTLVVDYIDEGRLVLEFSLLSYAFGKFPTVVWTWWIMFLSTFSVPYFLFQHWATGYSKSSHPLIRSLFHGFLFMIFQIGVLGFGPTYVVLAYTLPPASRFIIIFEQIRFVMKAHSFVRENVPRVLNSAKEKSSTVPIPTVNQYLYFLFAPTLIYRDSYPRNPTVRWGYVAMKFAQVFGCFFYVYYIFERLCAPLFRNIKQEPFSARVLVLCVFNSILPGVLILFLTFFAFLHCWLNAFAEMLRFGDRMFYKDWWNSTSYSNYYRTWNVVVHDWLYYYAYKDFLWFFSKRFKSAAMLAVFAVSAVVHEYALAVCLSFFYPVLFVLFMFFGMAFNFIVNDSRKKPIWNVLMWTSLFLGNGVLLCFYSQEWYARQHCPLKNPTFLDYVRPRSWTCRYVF

[5] = Inhibition of rat small intestine microsomal MGAT by TLC technique in presence of monoacylglycerol and [14C] palmitoyl CoA; type: microsomes
[6] = Oral bioavailability in cynomolgus monkey at 5 mg/kg; type: ADME, organism-based, Macaca fascicularis; conditions: in vivo
[7] = AUC in Sprague-Dawley rat at 30 mg/kg, po qd; type: ADME, organism-based; parameters: dose 30 mg/kg, route oral; conditions: plasma
Method in brief: (§1)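 Sprague-Dawley rats dosed orally once daily for 14 days in a multiple-dose toxicity study at 10, 30 or 100 mg/kg. Plasma exposure was reported as AUC, and clinical and histopathological findings were recorded.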

[8] = Half life in Sprague-Dawley rat at 0.7 mg/kg, iv; type: ADME, organism-based; parameters: dose 0.7 mg/kg, route intravenous; conditions: in vivo
[9] = Volume of distribution at steady state in beagle dog at 0.2 mg/kg, iv; type: ADME, organism-based, Canis lupus familiaris; parameters: dose 0.2 mg/kg, route intravenous; conditions: in vivo, read-out: Vdss
Cynomolgus monkey [10] = assay: Toxicity in cynomolgus monkey assessed as elevation of AST level at 10 to 30 mg/kg/day, po qd by 21-day multiple-dose toxicity study relative to control; type: organism-based, Macaca fascicularis; parameters: route oral; conditions: in vivo
Method in brief: (§2)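 Cynomolgus monkeys were dosed po once daily at 10 and 30 mg/kg for 21 days. ALT and AST levels, QTc intervals, and clinical and histopathological findings were assessed, and plasma AUC was recorded for each dose.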

[11] = Volume of distribution at steady state in cynomolgus monkey at 0.5 mg/kg, iv; type: ADME, organism-based, Macaca fascicularis; parameters: dose 0.5 mg/kg, route intravenous; conditions: in vivo, read-out: Vdss
[12] = AUC in cynomolgus monkey at 10 mg/kg/day, po qd; type: ADME, organism-based, Macaca fascicularis; parameters: route oral; conditions: plasma
Method in brief: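 Cynomolgus monkeys dosed orally once daily at 10 or 30 mg/kg for 21 days in a multiple-dose toxicity study. Plasma AUC was reported, with ALT/AST levels, QTc intervals and clinical and histopathological findings monitored.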

[13] = Oral bioavailability in beagle dog at 2 mg/kg; type: ADME, organism-based, Canis lupus familiaris; conditions: in vivo
[14] = Clearance in cynomolgus monkey at 0.5 mg/kg, iv; type: ADME, organism-based, Macaca fascicularis; parameters: dose 0.5 mg/kg, route intravenous; conditions: in vivo
[15] = AUC in Sprague-Dawley rat at 100 mg/kg, po qd; type: ADME, organism-based; parameters: dose 100 mg/kg, route oral; conditions: plasma; method in brief: as §1
[16] = Clearance in beagle dog at 0.2 mg/kg, iv; type: ADME, organism-based, Canis lupus familiaris; parameters: dose 0.2 mg/kg, route intravenous; conditions: in vivo
Cynomolgus monkey [17] = assay: Toxicity in cynomolgus monkey assessed as elevation of change in clinical parameters at 10 to 30 mg/kg/day, po qd by 21-day multiple-dose toxicity study relative to control; type: organism-based, Macaca fascicularis; parameters: route oral; conditions: in vivo; method in brief: as §2
Rattus norvegicus [18] = assay: Reduction in plasma triglyceride level in Sprague-Dawley rat at 1 mg/kg, po treated 30 mins prior to olive oil administration measured 3 hrs post olive oil administration relative to vehicle-treated control; type: functional; parameters: scale not given: the % may be the effect or the level left
Method in brief: (§3)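 Animals received vehicle or compound by oral gavage, then olive oil (5 mL/kg) by oral gavage 30 min later. Plasma triglycerides were measured before dosing and 3 h after the oil. The read-out was the change in TG from pre-dose, compared with vehicle-treated animals.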

[19] = Oral bioavailability in beagle dog at 5 mg/kg; type: ADME, organism-based, Canis lupus familiaris; conditions: in vivo
[20] = Clearance in rhesus monkey at 0.2 mg/kg, iv; type: ADME, organism-based, Macaca mulatta; parameters: dose 0.2 mg/kg, route intravenous; conditions: in vivo
Rattus norvegicus [21] = assay: Reduction in plasma triglyceride level in Sprague-Dawley rat at 0.1 mg/kg, po treated 30 mins prior to olive oil administration measured 3 hrs post olive oil administration relative to vehicle-treated control; type: functional; parameters: scale not given: the % may be the effect or the level left; method in brief: as §3
Rattus norvegicus [22] = assay: Toxicity in Sprague-Dawley rat assessed as change in clinical parameters at 30 mg/kg, po by 14-day multiple-dose toxicity study; type: organism-based; parameters: dose 30 mg/kg, route oral; conditions: in vivo
Method in brief: (§4)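 Sprague−Dawley rats were dosed po once daily for 14 days. Clinical and histopathological findings were assessed, and plasma AUC was recorded for each dose.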

[23] = Half life in beagle dog at 0.5 mg/kg, iv; type: ADME, organism-based, Canis lupus familiaris; parameters: dose 0.5 mg/kg, route intravenous; conditions: in vivo
Rattus norvegicus [24] = species: Rattus norvegicus; assay: Inhibition of rat small intestine microsomal MGAT up to 10 uM by TLC technique in presence of monoacylglycerol and [14C] palmitoyl CoA; type: microsomes
[25] = Volume of distribution at steady state in rhesus monkey at 0.2 mg/kg, iv; type: ADME, organism-based, Macaca mulatta; parameters: dose 0.2 mg/kg, route intravenous; conditions: in vivo, read-out: Vdss
[26] = Oral bioavailability in Sprague-Dawley rat at 2 mg/kg; type: ADME, organism-based; conditions: in vivo
Rattus norvegicus [27] = assay: Toxicity in Sprague-Dawley rat assessed as change in histopathological parameters at 30 mg/kg, po by 14-day multiple-dose toxicity study; type: organism-based; parameters: dose 30 mg/kg, route oral; conditions: in vivo; method in brief: as §4
[28] = Clearance in Sprague-Dawley rat at 1 mg/kg, iv; type: ADME, organism-based; parameters: dose 1 mg/kg, route intravenous; conditions: in vivo
[29] = AUC in beagle dog at 5 mg/kg, po; type: ADME, organism-based, Canis lupus familiaris; parameters: dose 5 mg/kg, route oral; conditions: plasma
[30] = AUC in Sprague-Dawley rat at 30 mg/kg, po; type: ADME, organism-based; parameters: dose 30 mg/kg, route oral; conditions: plasma
Rattus norvegicus [31] = assay: Toxicity in Sprague-Dawley rat assessed as sebaceous gland atrophy at 100 mg/kg, po by 14-day multiple-dose toxicity study; type: organism-based; parameters: dose 100 mg/kg, route oral; conditions: in vivo; method in brief: as §4
[32] = AUC in cynomolgus monkey at 100 mg/kg, po administered as single dose relative to control; type: ADME, organism-based, Macaca fascicularis; parameters: dose 100 mg/kg, route oral; conditions: plasma
Method in brief: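 Cynomolgus monkeys received a single oral dose of 100 mg/kg. Plasma AUC was recorded alongside plasma liver enzymes ALT and AST.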

[33] = Drug metabolism in cynomolgus monkey liver S9 fraction assessed as 2-hydroxy compound formation by MS/MS analysis; type: ADME, subcellular, Macaca fascicularis
[34] = target: T1, Voltage-gated inwardly rectifying potassium channel KCNH2; assay: Inhibition of human ERG by patch clamp assay
Rattus norvegicus [35] = assay: Reduction in plasma triglyceride level in po dosed Sprague-Dawley rat compound treated 30 mins prior to olive oil administration measured 3 hrs post olive oil administration relative to vehicle-treated control; type: functional, organism-based; method in brief: as §3

In the case of CC1(C)Oc2nc(C(F)(F)F)nc(N)c2N=C1c1ccc2c(c1)CC[C@]21CC[C@@H](CC(=O)O)CC1, the half-life [1] is reported as 15.4 h, the “inhibition (INH)” value [2] is reported as “Not Active” and the half-life [3] is reported as 1.1 h. The IC50 [4] was greater than 10 µM, the IC50 [5] was greater than 10 µM and the bioavailability [6] was 99%. It also gave an AUC [7] of 78 µM·h, a half-life [8] of 3.7 h and a Vd [9] of 0.21 L/kg. The Activity (Cynomolgus monkey [10]) was “Non-toxic”, the Vd [11] was 0.44 L/kg and the AUC [12] was 607 µM·h. The bioavailability [13] was 22%, the clearance [14] was 0.333 mL/min/kg and the AUC [15] was 677 µM·h. The clearance [16] was 2.33 mL/min/kg and the Activity (Cynomolgus monkey [17]) was “Non-toxic”.
CC1(C)Oc2ncnc(N)c2N=C1c1ccc([C@H]2CC[C@H](CC(=O)O)CC2)cc1 showed an Activity (Rattus norvegicus [18]) of 110%, a bioavailability [19] of 64% and a clearance [20] of 3.67 mL/min/kg. The Activity (Rattus norvegicus [21]) was 68%, the Activity (Rattus norvegicus [22]) was “Non-toxic” and the half-life [23] was 2.4 h. For the same molecule, the inhibition (Rattus norvegicus [24]) was “inactive”, the Vd [25] was 0.46 L/kg and the bioavailability [26] was 30%. For the same molecule, the Activity (Rattus norvegicus [27]) was “Non-toxic”, the clearance [28] was 9.17 mL/min/kg and the AUC [29] was 4720 ng·h/mL. For the same molecule, the AUC [30] was 913 µM·h, the Activity (Rattus norvegicus [31]) was “Toxic” and the AUC [32] was 1420 µM·h. For the same molecule, the Drug metabolism [33] was “metabolite_detected”, the IC50 [34] was greater than 10 µM and the Activity (Rattus norvegicus [35]) was “Dose-dependent effect”.
